TLR4-MyD88 BLA: inhibitors of human TLR4-MyD88 binding | O00206+Q99836 | HeLa CL3-4 TLR4/MyD88 BLA complementation, FRET ratio | inhibition, % at 8.4 µM | 0.18% of 200,000 active; in the data active = inhibition above about 25%;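 also: 0% = vehicle and 100% = reference inhibitor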
MC4R antag cAMP: blocks human MC4R cAMP signaling; 0.48% of 360,000 active; MC4R-expressing cells, MTII-stimulated cAMP, LANCE TR-FRET; P32245; inhibition, % at 6.5 µM;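 active = inhibition above its plate's cutoff, the mean of tested wells on that plate plus 3 SD, cut at about 29% in these data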;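 also: 0% = Melanotan II alone and 100% = Melanotan II plus saturating MCL0020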
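Assay system: human MC4R-expressing U2OS cells; reagent: Melanotan II stimulation of cells; dosing: 6.5 µM single dose; timing: compound 30 min, challenge 1 h, detection 1 h; signal: TR-FRET cAMP assay; replicates: one well per compound, no replicates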
MC4R ag barr: agonists of human melanocortin 4 receptor (MC4R) beta-arrestin; P32245; activation, % at 8.9 µM; U2OS MC4R beta-arrestin complementation, luminescence; percent of melanotan II response, DMSO zero; 0.98% of 360,000 active;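 active = activation above a per-plate cutoff, the mean activation of sample wells on that plate plus 3 SD, cut at about 8% in these data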
NOD2-RIPK2 inh: blocks binding of human NOD2 to RIPK2 | AID 624267 | inhibition, % at 4.98 µM | CHO BLA complementation NOD2-RIPK2, CCF4 ratio | 0.38% of 360,000 active | O43353; in the data active = inhibition above about 21%;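 also: 0% = vehicle only and 100% = reference blocker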
TLR9-MyD88 block: TLR9-MyD88 interaction inhibition | inhibition, % at 4.98 µM | CHO BLA complementation TLR9-MyD88, CCF4 FRET ratio | 0.21% of 340,000 active | Q9NR96+Q99836 | AID 504734;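 active = inhibition above the mean over all tested compounds plus 3 SD, cut at about 21% in these data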;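 also: 0% = DMSO only wells and 100% = clavulanate BLA inhibitor control wells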
Target sequence (Q99836 whole entry, looked up): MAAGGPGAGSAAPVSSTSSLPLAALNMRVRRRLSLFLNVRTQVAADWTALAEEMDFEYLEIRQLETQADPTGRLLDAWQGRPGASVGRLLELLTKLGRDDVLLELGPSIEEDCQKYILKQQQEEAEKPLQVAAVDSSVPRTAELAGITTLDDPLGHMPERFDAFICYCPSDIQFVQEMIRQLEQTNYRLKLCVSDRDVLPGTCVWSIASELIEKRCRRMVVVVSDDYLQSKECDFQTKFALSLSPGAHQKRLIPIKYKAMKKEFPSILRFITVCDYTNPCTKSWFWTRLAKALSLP
Target sequence (Q9NR96 whole entry, looked up): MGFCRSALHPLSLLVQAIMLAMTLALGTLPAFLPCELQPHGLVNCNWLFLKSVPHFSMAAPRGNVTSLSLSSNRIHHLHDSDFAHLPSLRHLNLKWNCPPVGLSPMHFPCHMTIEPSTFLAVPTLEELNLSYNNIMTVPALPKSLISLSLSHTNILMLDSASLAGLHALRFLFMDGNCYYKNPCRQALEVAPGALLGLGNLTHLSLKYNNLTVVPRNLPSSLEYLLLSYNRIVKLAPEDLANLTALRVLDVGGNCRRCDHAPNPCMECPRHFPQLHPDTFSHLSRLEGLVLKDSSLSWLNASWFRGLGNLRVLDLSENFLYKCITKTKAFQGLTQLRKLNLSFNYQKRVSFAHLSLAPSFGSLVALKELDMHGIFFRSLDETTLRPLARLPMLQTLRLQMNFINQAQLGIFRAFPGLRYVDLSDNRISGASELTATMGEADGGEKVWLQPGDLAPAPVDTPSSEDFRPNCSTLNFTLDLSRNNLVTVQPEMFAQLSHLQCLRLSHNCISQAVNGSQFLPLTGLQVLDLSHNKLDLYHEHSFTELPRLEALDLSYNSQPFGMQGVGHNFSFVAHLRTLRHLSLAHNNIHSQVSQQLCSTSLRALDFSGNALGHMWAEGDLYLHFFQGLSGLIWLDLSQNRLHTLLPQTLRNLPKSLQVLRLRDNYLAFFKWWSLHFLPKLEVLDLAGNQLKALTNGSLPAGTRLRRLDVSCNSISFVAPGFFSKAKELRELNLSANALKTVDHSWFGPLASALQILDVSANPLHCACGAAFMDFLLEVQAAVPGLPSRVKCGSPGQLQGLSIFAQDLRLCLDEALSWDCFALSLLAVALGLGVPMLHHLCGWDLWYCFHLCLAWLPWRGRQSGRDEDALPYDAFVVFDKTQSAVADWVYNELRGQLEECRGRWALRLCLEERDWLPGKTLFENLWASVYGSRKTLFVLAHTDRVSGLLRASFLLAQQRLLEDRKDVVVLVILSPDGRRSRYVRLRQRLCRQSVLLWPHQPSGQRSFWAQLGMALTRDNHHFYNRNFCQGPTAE
TLR4-MyD88 conf: confirmation of human TLR4-MyD88 binding inhibitors. shares compounds with TLR4-MyD88 BLA. HeLa CL3-4 BLA complementation, CCF4 FRET ratio. inhibition, % at 8.4 µM. 50% of 350 active;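 active = mean inhibition across three repeat runs above about 25% carried over from the earlier screen, limit read from the data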;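 also: plate controls were DMSO only for no effect and clavulanic acid blocking BLA at full dose for full effect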
BLA inhibitor ct: counter-screen for TLR4-MyD88 inhibitors: beta-lactamase reporter inhibitors. inhibition, % at 8.4 µM. HeLa BLA reporter, CCF4 FRET ratio. shares compounds with TLR4-MyD88 BLA. 63% of 350 active;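 active = mean inhibition over three repeats above about 26% taken from the earlier screen, limit read from the data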;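 also: HeLa cells stably expressing beta-lactamase reporter as counterscreen for TLR4-MyD88 inhibitors; 0% = DMSO and 100% = clavulanic acid full inhibition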
Starred values were filed as active, the others as inactive; nt = no result shown. An excerpt weighted towards active compounds, which were near 1.8% of everything screened.

SMILES	TLR4-MyD88 BLA	MC4R antag cAMP	MC4R ag barr	NOD2-RIPK2 inh	TLR9-MyD88 block	others
COCC(C)n1c(C)cc(C(=O)COC(=O)C2=NN(c3ccccc3)C(=O)CC2)c1C (centres undefined)	14	-3	-2	-2	-3
Fc1cc(Cl)ccc1NC1=NCCCCC1	nt	20	0	-5	4
NS(=O)(=O)c1ccc(CCNC(=O)c2ccc([N+](=O)[O-])s2)cc1	nt	-4	-2	-16	-1
Cc1cccc2cc(C#N)c(NCCNC(=O)NC3CCCCC3)nc12	25*	-10	-2	-10	-2	TLR4-MyD88 conf=-11;BLA inhibitor ct=-3
CCc1ccccc1NC(=O)CN(C1CCCCC1)S(C)(=O)=O	nt	13	0	-11	3
O=C(NCc1ccc2c(c1)OCO2)C1CC(=O)N(c2ccc(F)cc2)C1 (centres undefined)	25*	-5	-2	2	-7	TLR4-MyD88 conf=-8;BLA inhibitor ct=7
Cc1cc(C)cc(NC(=O)Nc2ccc(-n3ccc(C(F)(F)F)n3)cc2)c1	nt	14	8.8*	-1	8
CC1CCN(CCC(=O)N/N=C/c2ccc([N+](=O)[O-])cc2)CC1	3	9	0	8	0
O=[N+]([O-])c1cccc2c(N3CCCC3)ccnc12	5	-7	1	-5	-1
Cc1c(N=C2SCC(=O)N2/N=C/c2ccccc2Cl)c(=O)n(-c2ccccc2)n1C	2	-2	0	-42	-7
CCc1ccc(OC2(C)CCN(Cc3ccc(SC)cc3)C2)cc1 (centres undefined)	nt	1	2	-17	nt
CCCn1nc(NS(=O)(=O)c2cccc3nonc23)c2cc3ccccc3nc21	nt	1	-4	-9	-8
O=C(CCc1ccccc1)c1ccc2c(c1)OCCCO2	4	-2	0	-2	-10
CCOC(=O)c1c2ccc(OCC(=O)N/N=C/c3ccc(Cl)cc3)cc2n2ccccc12	52*	nt	nt	nt	nt	TLR4-MyD88 conf=54*;BLA inhibitor ct=34*
CC(/C=N/NC(=O)Cn1cnc2c1c(=O)n(C)c(=O)n2C)=C\c1ccccc1	-10	4	1	-10	2
CC1CCN(Cc2ccc(-c3nn[nH]n3)cc2)CC1	27*	12	2	-2	-19	TLR4-MyD88 conf=-5;BLA inhibitor ct=4
CSc1cccc(NC(=O)CN(c2cccc(C)c2)S(C)(=O)=O)c1	-16	2	0	5	-9
Cn1c(=O)c([N+](=O)[O-])c(-n2ccnc2)c2ccccc21	25*	24	-3	5	4	TLR4-MyD88 conf=-5;BLA inhibitor ct=-13
Cc1ccccc1OCC(O)Cn1c(=N)n(Cc2ccccc2)c2ccccc21 (centres undefined)	nt	-1	9.1*	3	-8
Cc1cc(C(=O)O)cc(S(=O)(=O)Nc2ccccc2C(=O)NC(C)c2ccccc2)c1C (centres undefined)	nt	14	-1	-3	-2
Cc1ccc(S(=O)(=O)NCC(=O)N(CC2CCCO2)C(C(=O)NC2CCCCC2)C(C)C)cc1 (centres undefined)	nt	-4	2	-4	1
C=C(C)CNC(=S)NNC(=O)CCn1c2cc(Cl)ccc2c2ccc(Cl)cc21	-2	15	2	-6	8
O=C(Cn1ncc(Cl)c(Cl)c1=O)N1CCc2ccccc21	27*	-12	3	21	14	TLR4-MyD88 conf=24;BLA inhibitor ct=5
CCN1/C(=C/c2ccc3cc(C)ccc3[n+]2CC)Sc2ccc3sccc3c21	nt	-6	14*	-8	0
CNC(=O)c1sc(N2N=C3/C(=C/c4ccccc4)CCCC3C2c2ccccc2)nc1C (centres undefined)	28*	19	-1	8	9	TLR4-MyD88 conf=24;BLA inhibitor ct=54*
SMILES	TLR4-MyD88 BLA	MC4R antag cAMP	MC4R ag barr	NOD2-RIPK2 inh	TLR9-MyD88 block	others
N#Cc1cccc(NC(=O)CSc2ccc3c4c(cccc24)C(=O)c2ccccc2-3)c1	54*	4	0	13	20	TLR4-MyD88 conf=36*;BLA inhibitor ct=65*
O=C(Nc1nncs1)C12CC3CC(CC(Cl)(C3)C1)C2	nt	12	-2	0	7
COc1ccc(NC(=O)CSc2ccc3c4c(cccc24)C(=O)c2ccccc2-3)cc1	33*	9	2	7	-14	TLR4-MyD88 conf=24;BLA inhibitor ct=14
Cc1ccc(Cn2c(=N)n(CC(=O)c3ccccc3)c3ccccc32)cc1	10	0	4	-4	3
CCOC(=O)c1c(NC(=O)Cn2cc([N+](=O)[O-])cn2)sc2c1CCC2	-15	10	9.3*	-6	-5
CCCCCCn1c(=O)[nH]c2nc3cc(N)ccc3nc2c1=O	25*	nt	nt	nt	nt	TLR4-MyD88 conf=30*;BLA inhibitor ct=45*
CCOc1cc(/C=C2/C(=N)N3C=CSC3=NC2=O)ccc1OCCCOc1ccccc1C	-7	3	9.4*	-5	-10
Cc1n[nH]c(C)c1NC(=O)c1cc([N+](=O)[O-])ccc1Cl	27*	3	-1	2	-8	TLR4-MyD88 conf=-6;BLA inhibitor ct=5
Brc1ccc(CSc2nccn2-c2ccccc2)cc1	-3	-3	4	22*	10
O=C(CCN1CCOCC1)Nc1ccc2c(c1)CCC2	25*	13	0	-4	0	TLR4-MyD88 conf=-1;BLA inhibitor ct=4
CC(=O)NS(=O)(=O)c1ccc(NC(=S)NC(=O)COc2ccccc2C)cc1	34*	-5	1	-12	-1	TLR4-MyD88 conf=-13;BLA inhibitor ct=7
Cc1cc(/C=C2\Sc3ccccc3N2C)cc(C)[n+]1CC1CCCO1 (centres undefined)	36*	-23	-2	0	nt	TLR4-MyD88 conf=23;BLA inhibitor ct=41*
c1ccc(CNc2nc(NCc3ccccc3)c3sccc3n2)cc1	nt	-4	-1	-1	nt
CC1CC(C)CN(S(=O)(=O)c2ccc(C(=O)N3CC(C)OC(C)C3)cc2)C1 (centres undefined)	nt	2	0	-8	-3
O=C(CCNC(=O)c1ccccc1Cl)Nc1cc(S(=O)(=O)N2CCOCC2)ccc1N1CCCC1	nt	9	-2	-10	5
CC12CC3(C)CC(C)(C1)CC(C(=O)NC(=S)N1CCOCC1)(C2)C3	-10	7	8.7*	-2	-2
Cc1ccccc1CNC(=O)Cc1ccccc1[N+](=O)[O-]	-10	1	2	-5	3
Cc1ccc(NC(=O)COC(=O)C2CCN(c3ccc(C(F)(F)F)cn3)CC2)cc1C	nt	-3	4	-3	1
O=C1C=C(c2ccc3c(c2)OCO3)CCC1	nt	-2	2	-1	1
COc1ccccc1C(=O)Nc1nnc(SCC(=O)Nc2ccc3c(c2)oc2ccccc23)s1	-3	10	-2	0	-9
Cc1c(NC(=O)CSc2nnc(-c3cccc(Cl)c3)o2)c(=O)n(-c2ccccc2)n1C	29*	3	0	-3	-2	TLR4-MyD88 conf=1;BLA inhibitor ct=4
COc1ccc(-c2cc3ccccc3oc2=O)cc1NC(=S)NC(=O)c1ccc2c(c1)OCCO2	-5	-8	9.4*	0	-5
COCCn1c(=NC(=O)c2cc(Cl)sc2Cl)sc2cc(S(N)(=O)=O)ccc21	-13	17	9.3*	-5	-6
CC(=O)C1=NN(c2ccccc2)C(c2cccs2)N1c1ccccc1 (centres undefined)	27*	nt	nt	nt	nt	TLR4-MyD88 conf=5;BLA inhibitor ct=14
Cc1ccc(N(C(=O)c2snc(C(N)=O)c2N)C(C(=O)NC2CCCC2)c2ccc(C)o2)cc1 (centres undefined)	nt	1	4	-14	-2
CCc1nnc(NC(=O)c2nc(Cl)ccc2Cl)s1	nt	4	-2	-11	-3
Cc1ccc(-c2nnn(CC(=O)N3CCCCC3)n2)cc1	nt	-3	-1	-13	9
C=CC[C@@H](CC(=O)N(CCO)Cc1ccccc1)C(=O)N[C@H](COC(=O)[C@@H](CC=C)CC(=O)OC(C)(C)C)Cc1ccccc1	nt	8	9.3*	-8	-2

Screening results: PubChem BioAssay, The Scripps Research Institute Molecular Screening Center
